DNMT1 block: inhibitors of human DNMT1. inhibition (reported as % activation of signal), % at 10 µM. actives 0.83% (n = 360,000). P26358. DNMT1 molecular beacon, Hinp1I cleavage, fluorescence; in the data active = inhibition above about 50%
CSN deneddyl inh: CSN deneddylation inhibition. actives 0.38% (n = 360,000). inhibition, % at 12.5 µM. Q92905. Purified CSN, SCF-Nedd8-OG deneddylation, fluorescence polarization;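 active = pattern-corrected inhibition above about 35%, with an unprinted fluorescence ratio check between 0.5 and 1.5, limit read from the data, passing the limit was not always enough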;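 note: 0% = enzyme with substrate and 100% = substrate without enzyme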
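Assay system: Purified human Csn5 enzyme expressed in HEK293T cells | Amount: Enzyme 0.24 nM | Measured by: Fluorescence polarization readout | Medium: Tris/NaCl/DTT buffer, pH 7.5 | Compound dosing: One concentration, 12.5 µM, 0.25% DMSO | Times: 90 min incubation of compound, enzyme and substrate at room temperature | Control set: no-enzyme wells high, enzyme-with-substrate wells low | Read-out: % inhibition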
Scp1 inh: blocks human Scp-1 phosphatase activity | actives 0.88% (n = 340,000) | Q9GZU7 | Recombinant Scp1, phosphopeptide, malachite green phosphate absorbance | inhibition, % at 20 µM | AID 493091;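 active = inhibition above about 50% at 20 µM, limit read from the data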;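 note: plate controls were DMSO wells with enzyme for no effect and wells lacking enzyme for full effect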
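Test system – truncated SCP-1 phosphatase (76-261aa) · Reagent – Phosphorylated 17-residue peptide substrate · Incubation – 45 min room-temperature reaction, 5 min colour, 30 min stabiliser · Detection – colorimetric phosphate reagent with accelerator and stabiliser, absorbance at 630 nm · Measure – % inhibition at 20 µM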
STEP block: STEP (human) phosphatase inhibition. recombinant STEP, OMFP fluorogenic substrate, fluorescence. inhibition, % at 20 µM. AID 588621. P54829. actives 0.25% (n = 360,000);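 active = inhibition at 20 µM, scaled per plate between control wells, above about 37%, limit read from the data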;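 note: 0% = DMSO with enzyme and substrate and 100% = substrate only without enzyme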
Target sequence (P54829 whole entry, looked up): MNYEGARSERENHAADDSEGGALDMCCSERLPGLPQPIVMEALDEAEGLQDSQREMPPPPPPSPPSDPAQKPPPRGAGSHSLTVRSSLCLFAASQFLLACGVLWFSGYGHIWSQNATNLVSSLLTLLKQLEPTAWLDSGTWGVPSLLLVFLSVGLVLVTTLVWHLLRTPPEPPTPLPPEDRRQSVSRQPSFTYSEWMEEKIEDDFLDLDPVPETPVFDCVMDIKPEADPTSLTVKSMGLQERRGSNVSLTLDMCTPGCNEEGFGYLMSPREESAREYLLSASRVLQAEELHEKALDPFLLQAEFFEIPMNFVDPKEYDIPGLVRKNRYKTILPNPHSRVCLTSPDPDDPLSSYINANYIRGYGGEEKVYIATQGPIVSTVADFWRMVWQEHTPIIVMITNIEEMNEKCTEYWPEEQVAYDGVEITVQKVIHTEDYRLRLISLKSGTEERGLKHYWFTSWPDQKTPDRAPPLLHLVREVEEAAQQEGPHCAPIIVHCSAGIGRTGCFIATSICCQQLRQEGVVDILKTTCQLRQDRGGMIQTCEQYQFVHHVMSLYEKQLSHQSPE
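material = STEP tyrosine phosphatase | reagent = fluorogenic phosphatase substrate OMFP at 25 µM final | doses = single compound dose of 20 µM, 1% DMSO final | schedule = 20 min reaction, room temperature, in the dark | measured by = fluorescence, 480/540 nm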
SUMO1-SIM PPI: alters human SUMO1 binding to SIM partners | P63165 | SUMO1 binding to a labelled peptide, TR-FRET, 1 h | inhibition, % at 20 µM | actives 0.33% (n = 360,000); in the data active = inhibition above about 37%
LMPTP inh: LMPTP (human) inhibition; recombinant LMPTP-A, OMFP fluorogenic substrate, fluorescence intensity; inhibition, % at 20 µM; actives 0.22% (n = 360,000); AID 651560;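 active = compounds that cut the enzyme signal by at least half of the control window in the single-dose screen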;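 note: plate controls were DMSO wells with enzyme plus substrate for no effect and substrate without enzyme for full effect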
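Material: LMPTP-A; amount: 0.625 nM enzyme; doses: single 20 µM dose; times: reaction 50 min, room temperature, dark; technique: fluorescence intensity of OMFP turnover product; benchmarks: no-enzyme and uninhibited controls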
* = called active by the depositor; / = no result shown; ! = a repeat was not active. Only some compounds are listed: those with a hit (about 1.9% of all), similar ones and a draw of the others.

SMILES	DNMT1 block	CSN deneddyl inh	Scp1 inh	STEP block	SUMO1-SIM PPI	LMPTP inh
N#Cc1c(SCC(=O)Nc2nccs2)sc2c(O)cc(=O)[nH]c12	43	12	68*	34	20	31
Cc1ccc(S(=O)(=O)N2CCN(C(=O)c3ccccc3)CC2)cc1	2	-8	-9	1	1	-1
COc1cc(/C=C(/C#N)c2nc3ccccc3c(=O)[nH]2)ccc1O	-1	80*	5	3	-39	1
COC(=O)c1cc(C(=O)OC)n(Cc2ccc(Cl)cc2Cl)n1	5	1	-6	1	4	0
CC(C(=O)NCCc1ccccc1)N1c2cccc3cccc(c23)S1(=O)=O (stereo not drawn)	-3	0	-9	-1	-4	1
Cn1cc(C(=O)NCc2ccc(Cl)cc2)c(=O)c2cc(S(=O)(=O)N3CCOCC3)ccc21	-2	2	-5	0	9	0
O=C(COc1ccc([N+](=O)[O-])cc1)NC(C(=O)O)C(O)c1cccc([N+](=O)[O-])c1 (stereo not drawn)	0	53*	-11	1	-14	-1
CCOc1ccc2nc3cc(NCc4ccc(OC)cc4)ccc3c(N)c2c1	26	9	-1	2	110*	19
Cc1cccc(NS(=O)(=O)c2ccc(NC(=O)N3CCCCC3)cc2)c1	2	43*	-3	0	-2	1
CN1CCN(NS(=O)(=O)c2cccs2)CC1	2	0	-8	-2	0	-4
O=C(c1cccs1)N1C[C@@H](n2cc(-c3ccc(F)cc3)nn2)[C@H](O)C[C@@H]1c1ccccc1	6	2	/	-1	2	-2
CCN1/C(=N\N)c2cccc3cccc1c23	-16	51*	-9	-1	1	3
CCOC(=O)C1=CCC(C(C)(C)C)N(S(=O)(=O)c2ccc(C)cc2)C1 (stereo not drawn)	5	110*	/	3	4	0
COc1ccccc1C(=O)NC(=Nc1nc2ccccc2o1)NC(=O)c1ccccc1OC	0	-6	-7	-3	67*!	1
COc1ccc(C(O)c2ncc(-c3ccccc3F)[nH]2)cc1 (stereo not drawn)	51*	0	/	1	12	0
Cc1cccc(C(=O)NC2CC3CCCC(C2)N3Cc2ccccc2)c1 (stereo not drawn)	3	3	11	4	-2	-2
CCOC(=O)C(Cc1ccnc2ccccc12)=NO	8	-4	-5	-4	1	2
CC(C)OCCCNc1nc(-c2ccccc2)nc2ccccc12	6	-2	-1	3	5	56*
O=C(O)c1ccc(N2C(=O)c3cccc4cccc(c34)C2=O)cc1	0	-5	-6	-2	-22	-2
O=C1C(=Cc2cn(-c3ccccc3)nc2-c2ccc(OCc3ccccc3)cc2)SC(=S)N1CCS(=O)(=O)O	-59	29	/	10	90*	88*
CN(C)C(=O)CSc1nc2cc(S(=O)(=O)N3CCOCC3)ccc2o1	-1	-3	-18	5	0	0
O=C(O)c1cc(C(=O)O)cc(-c2ccc(/C=c3/sc4nc5ccccc5n4c3=O)o2)c1	/	/	70*	/	/	/
O=c1c2cc(Br)ccc2nc(-c2ccc(Cl)cc2)n1O	0	5	65*	96*	1	51*
CC(OC(=O)c1nsc(Cl)c1Cl)C(=O)NC(C)(C)C (stereo not drawn)	2	1	-5	0	2	-2
CN(C)c1ccc(/C=C(/NC(=O)c2ccccc2)C(=O)NCCCn2ccnc2)cc1	0	72*	3	-8	-11	-2
SMILES	DNMT1 block	CSN deneddyl inh	Scp1 inh	STEP block	SUMO1-SIM PPI	LMPTP inh
CCC(C)(C)NC(=O)C(c1ccc(C)cc1)N(CC1CCCO1)C(=O)CCC(=O)Nc1ccccn1 (stereo not drawn)	0	-4	-4	0	1	0
CC(=O)Nc1ccc(C(=O)Nc2nc(-c3cccnc3)cs2)cc1	-4	-3	8	12	60*	6
Cc1cccc(N2C(=O)c3cccc4c(N)ccc(c34)C2=O)c1	75*	-75	0	-115	-107	-8
COc1ccc(N2CC(C(=O)Nc3nc4ccc(OC)cc4s3)CC2=O)cc1 (stereo not drawn)	-7	0	-3	1	6	0
CCc1ccccc1N(CC(=O)NC(C)(C)C)C(=O)CCC(=O)Nc1ccccn1	3	-2	-5	1	1	0
CCc1ccc(S(=O)(=O)/N=C2\C=C(Nc3cccc(C(=O)O)c3)C(=O)c3ccccc32)cc1	64*	19	12	4	36	7
COc1ccccc1CNc1nc(Nc2cccc(-c3cnco3)c2)c2sccc2n1	-32	-5	/	3	1	51*
Cc1ccccc1NC(=O)Cc1nc(COC(=O)C(NC(=O)c2ccccc2C)C(C)C)cs1 (stereo not drawn)	-3	-1	-9	-1	0	0
Cc1cc2c(c(=O)n1Cc1cccnc1)C(c1cccs1)C(C#N)=C(N)O2 (stereo not drawn)	4	0	-4	-1	-1	3
COc1ccc(CNC[C@@H](CCCCN(C)Cc2ccc(OC)cc2)N2C[C@H](c3ccccc3)N(CCc3ccc(Cl)c(Cl)c3)C(=O)C2=O)cc1	-7	6	27	11	-119	57*
COc1ccc(-c2nn(-c3ccccc3)cc2C(=O)N2CCN(S(=O)(=O)c3cccc(F)c3)CC2)cc1	-7	2	-9	0	-4	3
CC(C)N1C(=O)S/C(=C\c2ccc(-c3ccc(Cl)c(C(=O)O)c3)o2)C1=O	29	7	68*	9	-8	0
O=C(Nc1c2ccccc2nc2ccccc12)C(Cl)(Cl)Cl	51*	-5	3	3	-9	11
CCCc1nn2c(N)c(/C=C3\C=Nc4ccccc43)c(=O)nc2s1	0	3	-9	1	-16	3
CN(C)c1ccc(CCc2ccc(N)cc2)cc1	-3	10	-3	1	-1	0
Cc1cc(C)c(S(=O)(=O)Nc2nccs2)c(C)c1	1	-1	-10	-1	43*	-1
COc1cc2c(C#CCCCO)c(-c3ccc(C#N)cc3)oc(=O)c2cc1OC	-21	7	-3	-1	-3	-1
CCn1c(=NC(=O)c2ccc(N3C(=O)CCC3=O)cc2)sc2c(OC)ccc(OC)c21	2	6	58*	4	-30	4
Cn1nc2c(c1C(=O)N1CCCC(C(=O)c3cc(F)ccc3F)C1)CCCC2 (stereo not drawn)	5	0	-2	-2	2	-2
O=C(/C=C/c1ccc(NC(=O)c2ccccc2-c2ccccc2C(=O)O)cc1)c1ccccc1	4	51*	-9	-2	16	2
COc1ccc2c(c1)C(=O)O[C@@H](c1ccccc1)C[C@@H](O)C(=O)CC2	/	87*	/	/	0	0

Compound activity deposited in PubChem by Sanford-Burnham Center for Chemical Genomics.
